{
  "source": "ChEMBL document CHEMBL5678801",
  "about": "“A benzothiophene inhibitor of mitogen-activated protein kinase-activated protein kinase 2 inhibits tumor necrosis factor alpha production and has oral anti-inflammatory efficacy in acute and chronic models of inflammation” (J Pharmacol Exp Ther, 2010)",
  "key": {"[1]": {"experiment": "Plasma protein binding in human", "type": "ADME, cell-free", "details": "read-out: PPB (converted)", "in_short": "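Binding to rat and human plasma was measured in vitro by ultracentrifugation.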"}, "[2]": {"target": "T1, Tyrosine-protein kinase Mer (Homo sapiens, UniProt Q12866)", "T1 sequence (Q12866 whole entry)": "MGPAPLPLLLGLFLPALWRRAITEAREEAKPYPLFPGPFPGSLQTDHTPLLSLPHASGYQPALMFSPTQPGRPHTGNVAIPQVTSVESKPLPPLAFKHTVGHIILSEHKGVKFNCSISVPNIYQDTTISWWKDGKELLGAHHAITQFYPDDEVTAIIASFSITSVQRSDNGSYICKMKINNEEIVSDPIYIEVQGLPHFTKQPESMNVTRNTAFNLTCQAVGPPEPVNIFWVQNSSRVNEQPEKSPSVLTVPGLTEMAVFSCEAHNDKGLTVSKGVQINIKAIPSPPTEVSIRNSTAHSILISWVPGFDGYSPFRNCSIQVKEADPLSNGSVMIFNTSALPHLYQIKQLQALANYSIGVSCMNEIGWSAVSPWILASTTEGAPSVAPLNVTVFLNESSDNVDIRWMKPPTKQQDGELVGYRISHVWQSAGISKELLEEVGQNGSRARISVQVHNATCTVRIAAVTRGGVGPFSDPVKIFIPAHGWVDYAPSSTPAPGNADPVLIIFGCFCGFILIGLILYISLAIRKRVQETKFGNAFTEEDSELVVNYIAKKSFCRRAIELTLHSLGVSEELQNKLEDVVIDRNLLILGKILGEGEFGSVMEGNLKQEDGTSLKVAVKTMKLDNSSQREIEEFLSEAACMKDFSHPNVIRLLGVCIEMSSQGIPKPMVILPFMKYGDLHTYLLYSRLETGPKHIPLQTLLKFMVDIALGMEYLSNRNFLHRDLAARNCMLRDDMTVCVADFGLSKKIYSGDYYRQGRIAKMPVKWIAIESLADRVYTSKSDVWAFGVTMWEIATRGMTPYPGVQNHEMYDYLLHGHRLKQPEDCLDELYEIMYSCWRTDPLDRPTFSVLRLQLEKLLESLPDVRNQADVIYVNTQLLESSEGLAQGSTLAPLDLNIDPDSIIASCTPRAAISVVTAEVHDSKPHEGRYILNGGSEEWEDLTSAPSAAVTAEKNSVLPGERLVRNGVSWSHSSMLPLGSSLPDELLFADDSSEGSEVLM", "experiment": "Inhibition of Mer (unknown origin)", "in_short": "(§1)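 Kinase panel: 200 kinases were first screened at 1 μM inhibitor for percent inhibition. Those above 50% inhibition were then titrated for IC50. MgATP was fixed at the Km(app) determined for each enzyme.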"}, "[3]": {"target": "T2, MAP kinase-activated protein kinase 2 (Homo sapiens, UniProt P49137)", "experiment": "Binding affinity to recombinant N-terminal truncated MK2 (45 to 371 residues) (unknown origin) expressed in Escherichia coli assessed as dissociation constant measured after 15 mins by surface plasmon resonance spectroscopy analysis", "in_short": "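SPR on biotinylated MK2 captured on a streptavidin-coated CM5 chip, at 25°C. Running buffer was 10 mM HEPES, 150 mM NaCl, 0.005% P20, flowing at 60 μl/min. Compound at 1-100 nM was injected for 4 min, then dissociation was followed for 15 min. Real-time binding kinetics were recorded.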"}, "[4]": {"target": "MAP kinase-interacting serine/threonine-protein kinase 1 (Homo sapiens, UniProt Q9BUB5)", "sequence (Q9BUB5 whole entry)": "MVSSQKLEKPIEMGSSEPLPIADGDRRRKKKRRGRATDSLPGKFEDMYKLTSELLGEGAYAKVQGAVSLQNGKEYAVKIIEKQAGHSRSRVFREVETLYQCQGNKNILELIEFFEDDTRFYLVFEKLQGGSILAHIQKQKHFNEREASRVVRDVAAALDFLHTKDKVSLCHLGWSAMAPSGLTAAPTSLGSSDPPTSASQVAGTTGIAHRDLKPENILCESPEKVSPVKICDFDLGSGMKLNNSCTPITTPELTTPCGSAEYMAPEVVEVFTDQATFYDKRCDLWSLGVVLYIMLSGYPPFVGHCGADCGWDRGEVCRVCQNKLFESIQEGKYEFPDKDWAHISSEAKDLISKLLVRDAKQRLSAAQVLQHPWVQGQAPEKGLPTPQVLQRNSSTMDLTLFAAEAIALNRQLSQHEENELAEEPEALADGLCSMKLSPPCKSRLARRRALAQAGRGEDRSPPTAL", "experiment": "Inhibition of recombinant MNK1 (unknown origin) expressed in Escherichia coli using KKKALSRQLSVAA as substrate incubated for 1 hr followed by substrate addition in presence of ATP", "in_short": "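Recombinant MAPKAP kinase was first activated with activated p38α (1:50 molar ratio) and 250 μM ATP for 1 hr at 30°C. Activity was then assayed at Km(app) MgATP by ion-exchange separation of 33P-labeled product peptide. IC50 was taken from duplicate experiments.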"}, "[5]": {"experiment": "Antiinflammatory activity in human Whole blood cell assessed as inhibition of LPS induced IL-6 production preincubated for 1 hr followed by LPS stimulation and measured after 16 hrs by MSD analysis", "type": "functional, cell-based", "in_short": "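Human whole blood was stimulated ex vivo with LPS 100 ng/ml. Plasma cytokines were read by MSD 4-plex: TNFα at 4 h; IL-1β, IL-6 and IL-8 at 16 h. Data are means ±S.E.M. of two independent experiments in duplicate, three donors. IC50 by 4-parameter nonlinear regression.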"}, "[6]": {"target": "T2, MAP kinase-activated protein kinase 2", "experiment": "Binding affinity to recombinant N-terminal truncated MK2 (45 to 371 residues) (unknown origin) expressed in Escherichia coli assessed as inhibition constant measured after 15 mins by surface plasmon resonance spectroscopy analysis"}, "[7]": {"experiment": "Antiinflammatory activity in human Whole blood cell assessed as inhibition of LPS induced TNF alpha production preincubated for 1 hr followed by LPS stimulation and measured after 16 hrs by MSD analysis", "type": "functional, cell-based"}, "[8]": {"target": "T2, MAP kinase-activated protein kinase 2"}, "Rattus norvegicus": {"tested_on": "Rattus norvegicus", "experiment": "Antiinflammatory activity in acute LPS induced TNF-alpha production in Lewis rat model administered via oral dose pretreated for 4 hrs followed by LPS stimulation and measured after 90 mins […]", "type": "functional", "details": "5.5 h, time 330 min", "in_short": "(§2)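 Male Lewis rats (225-250 g, 5 per group) were fasted 18 h, then dosed orally at 0.2-60 mg/kg as a suspension in 0.5% methylcellulose/0.025% Tween 20. LPS 1 mg/kg was given i.v. 4 h later. Blood was taken by cardiac puncture 90 min after LPS. Serum TNFα was read by ELISA and drug by LC-MS/MS, three independent experiments. 4-parameter fit. Unbound values were corrected with measured rat plasma protein binding.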"}, "[9]": {"target": "Serine/threonine-protein kinase pim-1 (Homo sapiens, UniProt P11309)", "sequence (P11309 whole entry)": "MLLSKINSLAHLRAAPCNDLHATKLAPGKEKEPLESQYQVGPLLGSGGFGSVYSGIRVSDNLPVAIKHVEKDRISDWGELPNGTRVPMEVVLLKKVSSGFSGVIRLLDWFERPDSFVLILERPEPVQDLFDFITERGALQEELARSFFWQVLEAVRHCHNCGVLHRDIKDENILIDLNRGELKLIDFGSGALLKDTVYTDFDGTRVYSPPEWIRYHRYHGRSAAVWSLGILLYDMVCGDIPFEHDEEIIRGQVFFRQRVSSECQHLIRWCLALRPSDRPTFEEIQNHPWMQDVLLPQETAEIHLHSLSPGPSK", "experiment": "Inhibition of Pim1 (unknown origin)", "in_short": "as §1"}, "[10]": {"target": "T2, MAP kinase-activated protein kinase 2", "remark": "listed apart in the source"}, "[11]": {"experiment": "AUC in chronic SCW-induced arthritis Lewis rat model plasma at ED50 concentration", "type": "ADME, cell-free", "in_short": "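Female Lewis rats (125-140 g) received a single i.p. streptococcal cell wall injection. Animals showing the acute phase were pooled, 4-8 per group over three experiments. Dosing was oral gavage b.i.d., days 10-21, in methylcellulose-Tween-20 vehicle. Hind paw volume was read by displacement plethysmometer on day 21, as % inhibition of swelling. Plasma was sampled up to 11 h after the last dose, 3 rats per dose. ED values came from fitted curves.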"}, "[12]": {"experiment": "Plasma concentration in po dosed LPS-induced Lewis rat model at ED50 concentration measured after 5.5 hrs of initial dose by LC-MS/MS analysis", "type": "ADME, organism-based", "in_short": "as §2"}, "[13]": {"experiment": "Inhibition of CaMK II (unknown origin)", "design": "species or system Homo sapiens"}, "[14]": {"experiment": "Antiinflammatory activity in human PBMC cells assessed as inhibition of LPS induced IL-1 beta production preincubated for 1 hr followed by LPS stimulation and measured after 16 hrs by MSD analysis", "type": "functional, cell-based", "in_short": "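Human PBMCs were pretreated with compound for 1 h (<1% DMSO final), then stimulated with LPS 100 ng/ml at 37°C. Cytokines in culture media were read by MSD 4-plex: TNFα at 4 h; IL-1β, IL-6 and IL-8 at 16 h. Data are means ±S.E.M. of two independent experiments in duplicate, three donors. IC50 by 4-parameter nonlinear regression.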"}},
  "data": [
    {"smiles": "Cc1ccc(-c2ccc3c(ccc4sc5c(c43)NC[C@@H](C)NC5=O)n2)cn1", "values": [
      {"measurement": "fraction unbound", "setting": "[1]", "value": 0.064},
      {"measurement": "IC50", "setting": "[2]", "value": 76, "unit": "nM"},
      {"measurement": "Kd", "setting": "[3]", "value": 5.9, "unit": "nM"},
      {"measurement": "IC50", "setting": "[4]", "value": 3000, "unit": "nM"},
      {"measurement": "IC50", "setting": "[5]", "value": 10300, "unit": "nM"},
      {"measurement": "Ki", "setting": "[6]", "value": 3, "unit": "nM"},
      {"measurement": "IC50", "setting": "[7]", "value": 1380, "unit": "nM"},
      {"measurement": "fIC50", "setting": "[8]", "value": 126, "unit": "nM"},
      {"measurement": "ED50", "setting": "Rattus norvegicus", "value": 6.9, "unit": "mg/kg"},
      {"measurement": "ED80", "setting": "Rattus norvegicus", "value": 19, "unit": "mg/kg"},
      {"measurement": "IC50", "setting": "[9]", "value": 88, "unit": "nM"},
      {"measurement": "T1/2", "setting": "[10]", "value": 2.43, "unit": "min"},
      {"measurement": "AUC", "setting": "[11]", "value": 34, "unit": "µM·h"},
      {"measurement": "concentration at 5.5 h", "setting": "[12]", "value": 1400, "unit": "nM"},
      {"measurement": "IC50", "setting": "[13]", "value": 70, "unit": "nM"},
      {"measurement": "IC50", "setting": "[14]", "value": 2710, "unit": "nM"}
    ]}
  ]
}
